According to ChEMBL document CHEMBL1145138, “Design and synthesis of 4-azaindoles as inhibitors of p38 MAP kinase” (J Med Chem, 2003):
Blank lines part the entries; values can stand above or below the molecule they belong to.

Assays:
[1] = T 1/2 at a dose of 10 mg/Kg administered intravenously in female hanover-wistar rat; type: ADME, organism-based; details: in vivo, iv
Method in brief: (§1)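 Female Wistar/Han rats weighing 180–220 g, 3 per dose regime, received a single 10 mg/kg IV bolus in 50% cyclodextran/water. Blood was drawn under CO₂:O₂ (60:40) via orbital sinus or cardiac puncture at 1, 3, 6, 8 and 24 h. Plasma was protein-precipitated with acetonitrile, diluted in 50 mM formate buffer and quantified by LC/MS.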

[2] = T 1/2 at a dose of 10 mg/Kg administered perorally in female hanover-wistar rat; type: ADME, organism-based; details: in vivo, po
Method in brief: (§2)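 Female Wistar/Han rats (180–220 g, n=3 per regime) received a single 10 mg/kg oral suspension in 0.9% NaCl, 0.5% Na-CMC, 0.4% polysorbate 80 and 0.9% benzyl alcohol. Blood was taken at 1, 3, 6, 8 and 24 h by orbital sinus or cardiac puncture. Plasma drug was measured by LC/MS after acetonitrile precipitation; the comparison arm was a 10 mg/kg IV bolus.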

[3] = T max at a dose of 10 mg/Kg administered intravenously in female hanover-wistar rat; type: ADME, organism-based; details: in vivo, iv; method in brief: as §1
[4] = T max at a dose of 10 mg/Kg administered perorally in female hanover-wistar rat; type: ADME, organism-based; details: in vivo, po; method in brief: as §2
[5] = AUC at a dose of 10 mg/Kg administered intravenously in female hanover-wistar rat; type: ADME, organism-based; details: plasma, iv; method in brief: as §1
[6] = AUC at a dose of 10 mg/Kg administered perorally in female hanover-wistar rat; type: ADME, organism-based; details: plasma, po; method in brief: as §2
[7] = Bioavailability at a dose of 10 mg/Kg administered perorally in female hanover-wistar rat; type: ADME, organism-based; details: in vivo, po; method in brief: as §2
[8] = CL at a dose of 10 mg/Kg administered intravenously in female hanover-wistar rat; type: ADME, organism-based; details: in vivo, iv; method in brief: as §1
[9] = C max at a dose of 10 mg/Kg administered intravenously in female hanover-wistar rat; type: ADME, organism-based; set-up: dose 10 mg/Kg, route intravenous; details: in vivo, iv; method in brief: as §1
[10] = C max at a dose of 10 mg/Kg administered perorally in female hanover-wistar rat; type: ADME, organism-based; set-up: dose 10 mg/Kg, route oral; details: in vivo, po; method in brief: as §2
[11] = Partition coefficient (logP); type: physicochemical; details: octanol/water
Homo sapiens = species on record: Homo sapiens; test: Caco-2 permeability was determined; activity value is 5.8*10e-5; type: ADME
[12] = target: Cyclin-dependent kinase 1 (Homo sapiens, UniProt P06493); test: Inhibition of Cyclin-dependent kinase 1
Chain of Cyclin-dependent kinase 1 (P06493 whole entry): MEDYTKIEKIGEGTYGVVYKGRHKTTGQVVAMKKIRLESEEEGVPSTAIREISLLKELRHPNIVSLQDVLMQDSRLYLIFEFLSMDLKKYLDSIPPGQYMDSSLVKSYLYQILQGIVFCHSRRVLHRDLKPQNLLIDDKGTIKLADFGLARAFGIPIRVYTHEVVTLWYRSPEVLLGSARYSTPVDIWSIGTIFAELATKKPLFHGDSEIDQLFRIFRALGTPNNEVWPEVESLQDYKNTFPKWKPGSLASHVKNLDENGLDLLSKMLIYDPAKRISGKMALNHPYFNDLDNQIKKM

[13] = target: Cyclin-dependent kinase 2 (Homo sapiens, UniProt P24941); test: Inhibition of Cyclin-dependent kinase 2
[14] = target: Cyclin-dependent kinase 3 (Homo sapiens, UniProt Q00526); test: Inhibition of Cyclin-dependent kinase 3
Chain of Cyclin-dependent kinase 3 (Q00526 whole entry): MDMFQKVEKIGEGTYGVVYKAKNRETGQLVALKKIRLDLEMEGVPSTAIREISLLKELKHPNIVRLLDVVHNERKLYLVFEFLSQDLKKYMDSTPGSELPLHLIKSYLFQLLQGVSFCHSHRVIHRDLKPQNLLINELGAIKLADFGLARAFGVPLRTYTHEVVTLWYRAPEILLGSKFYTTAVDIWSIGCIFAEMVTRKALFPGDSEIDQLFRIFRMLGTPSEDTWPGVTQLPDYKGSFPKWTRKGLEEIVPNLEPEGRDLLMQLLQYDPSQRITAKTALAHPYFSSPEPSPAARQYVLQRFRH

[15] = target: Cyclin-dependent kinase 4 (Homo sapiens, UniProt P11802); test: Inhibition of Cyclin-dependent kinase 4
Chain of Cyclin-dependent kinase 4 (P11802 whole entry): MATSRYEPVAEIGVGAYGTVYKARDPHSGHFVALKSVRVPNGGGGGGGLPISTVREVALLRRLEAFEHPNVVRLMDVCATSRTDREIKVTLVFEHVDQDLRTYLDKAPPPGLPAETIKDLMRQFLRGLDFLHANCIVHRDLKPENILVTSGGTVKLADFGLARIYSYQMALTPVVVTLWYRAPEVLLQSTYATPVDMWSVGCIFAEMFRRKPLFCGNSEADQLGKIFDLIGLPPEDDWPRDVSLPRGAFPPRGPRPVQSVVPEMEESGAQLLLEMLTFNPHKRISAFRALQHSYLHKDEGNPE

[16] = target: Tyrosine-protein kinase Fyn (Homo sapiens, UniProt P06241); test: Inhibition of p55 Fyn kinase
Chain of Tyrosine-protein kinase Fyn (P06241 whole entry): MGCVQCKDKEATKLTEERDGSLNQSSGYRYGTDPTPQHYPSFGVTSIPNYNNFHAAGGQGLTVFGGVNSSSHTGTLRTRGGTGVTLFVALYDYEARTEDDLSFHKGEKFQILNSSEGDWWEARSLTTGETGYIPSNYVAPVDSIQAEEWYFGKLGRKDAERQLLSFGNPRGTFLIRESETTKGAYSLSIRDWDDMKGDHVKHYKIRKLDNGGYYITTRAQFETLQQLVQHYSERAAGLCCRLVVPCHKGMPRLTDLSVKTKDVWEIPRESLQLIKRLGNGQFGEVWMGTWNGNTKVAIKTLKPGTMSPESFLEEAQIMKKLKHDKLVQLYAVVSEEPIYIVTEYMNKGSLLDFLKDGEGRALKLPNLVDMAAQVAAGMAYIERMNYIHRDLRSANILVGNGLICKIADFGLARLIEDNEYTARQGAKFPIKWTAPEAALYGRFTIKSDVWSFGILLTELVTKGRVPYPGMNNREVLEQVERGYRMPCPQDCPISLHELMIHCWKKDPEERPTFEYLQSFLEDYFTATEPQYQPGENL

[17] = target: T1, Inhibitor of nuclear factor kappa-B kinase subunit beta (Homo sapiens, UniProt O14920); test: Inhibition of I-kappa-B-kinase beta
T1 sequence (O14920 whole entry): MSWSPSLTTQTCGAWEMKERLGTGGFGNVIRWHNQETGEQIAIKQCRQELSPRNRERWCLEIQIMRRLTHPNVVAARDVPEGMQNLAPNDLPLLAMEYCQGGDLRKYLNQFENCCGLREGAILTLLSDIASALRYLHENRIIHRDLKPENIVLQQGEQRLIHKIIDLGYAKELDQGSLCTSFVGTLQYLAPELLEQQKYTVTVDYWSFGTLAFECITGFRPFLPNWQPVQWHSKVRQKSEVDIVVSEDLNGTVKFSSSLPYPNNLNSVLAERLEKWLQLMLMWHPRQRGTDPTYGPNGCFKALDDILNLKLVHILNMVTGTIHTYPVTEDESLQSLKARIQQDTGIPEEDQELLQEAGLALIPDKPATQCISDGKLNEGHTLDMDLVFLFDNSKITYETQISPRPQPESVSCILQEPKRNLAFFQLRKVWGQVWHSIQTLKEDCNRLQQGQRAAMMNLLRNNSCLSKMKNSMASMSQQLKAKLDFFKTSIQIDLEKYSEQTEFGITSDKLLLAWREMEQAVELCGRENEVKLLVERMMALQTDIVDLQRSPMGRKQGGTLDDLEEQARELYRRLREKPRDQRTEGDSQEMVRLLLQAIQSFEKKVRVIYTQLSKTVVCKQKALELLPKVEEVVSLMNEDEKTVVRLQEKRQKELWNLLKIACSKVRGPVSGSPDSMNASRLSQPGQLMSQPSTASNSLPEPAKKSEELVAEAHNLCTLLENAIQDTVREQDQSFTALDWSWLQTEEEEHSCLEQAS

[18] = target: T2, Interleukin-1 receptor-associated kinase 4 (Homo sapiens, UniProt Q9NWZ3); test: Inhibition of Interleukin-1 receptor-associated kinase-4
T2 sequence (Q9NWZ3 whole entry): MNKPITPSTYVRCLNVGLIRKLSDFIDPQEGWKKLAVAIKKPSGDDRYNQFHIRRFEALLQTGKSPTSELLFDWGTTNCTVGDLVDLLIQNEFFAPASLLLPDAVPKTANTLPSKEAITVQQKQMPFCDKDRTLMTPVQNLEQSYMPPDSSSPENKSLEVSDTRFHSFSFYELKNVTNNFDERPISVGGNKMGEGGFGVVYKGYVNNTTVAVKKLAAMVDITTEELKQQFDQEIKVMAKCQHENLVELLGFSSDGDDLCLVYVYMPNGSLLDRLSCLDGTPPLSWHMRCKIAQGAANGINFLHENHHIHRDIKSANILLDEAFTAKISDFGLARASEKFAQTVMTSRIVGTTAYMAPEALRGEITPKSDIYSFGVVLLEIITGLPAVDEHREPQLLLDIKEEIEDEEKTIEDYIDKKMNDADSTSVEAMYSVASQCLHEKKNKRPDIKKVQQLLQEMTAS

MAP kinase p38 [19] = target: T3, MAP kinase p38 (Homo sapiens, UniProt O15264+Q15759+Q16539+P53778); test: Inhibition of LPS-induced p38-related IL1-beta production in human white blood cells; type: functional, cell-based
Method in brief: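 Heparinized whole blood from donors medication-free for at least 14 days. Compounds came from a 6 mM DMSO stock, six 3-fold serial dilutions in DMSO, then diluted 1/20 in RPMI and run in triplicate. Blood was preincubated with compound 30 min at 37 °C, then stimulated with E. coli 0127:B8 LPS at 0.5 μg/mL final overnight at 37 °C, 5% CO₂. Plasma IL-1β was measured by ELISA.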

[20] = target: MAP kinase-activated protein kinase 2 (Homo sapiens, UniProt P49137); test: Inhibition of MAP kinase-activated protein kinase 2
Chain of MAP kinase-activated protein kinase 2 (P49137 whole entry): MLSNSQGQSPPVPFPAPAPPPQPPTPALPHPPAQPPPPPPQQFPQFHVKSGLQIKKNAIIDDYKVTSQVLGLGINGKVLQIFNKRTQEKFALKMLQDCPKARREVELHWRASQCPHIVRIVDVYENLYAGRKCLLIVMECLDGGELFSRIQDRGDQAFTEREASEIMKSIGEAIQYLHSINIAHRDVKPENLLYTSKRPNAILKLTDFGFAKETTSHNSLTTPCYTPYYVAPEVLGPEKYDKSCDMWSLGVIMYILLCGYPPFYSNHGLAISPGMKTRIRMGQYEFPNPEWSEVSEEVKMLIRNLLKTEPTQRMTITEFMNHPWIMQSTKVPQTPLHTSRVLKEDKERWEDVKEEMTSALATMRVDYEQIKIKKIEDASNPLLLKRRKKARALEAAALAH

[21] = target: T4, Mitogen-activated protein kinase 14 (Homo sapiens, UniProt Q16539); test: In vitro inhibitory concentration against Mitogen-activated protein kinase p38 alpha
T4 sequence (Q16539 whole entry): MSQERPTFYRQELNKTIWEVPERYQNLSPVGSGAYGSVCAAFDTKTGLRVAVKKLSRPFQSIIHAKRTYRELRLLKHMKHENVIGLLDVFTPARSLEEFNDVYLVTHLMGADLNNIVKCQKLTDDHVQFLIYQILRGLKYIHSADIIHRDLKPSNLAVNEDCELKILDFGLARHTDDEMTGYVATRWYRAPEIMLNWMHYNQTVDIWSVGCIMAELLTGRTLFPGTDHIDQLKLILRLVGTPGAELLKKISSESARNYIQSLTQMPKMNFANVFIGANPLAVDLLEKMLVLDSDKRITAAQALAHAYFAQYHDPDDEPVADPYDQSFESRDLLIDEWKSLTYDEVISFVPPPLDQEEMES

[22] = target: T4, Mitogen-activated protein kinase 14; test: Inhibition of Mitogen-activated protein kinase p38 alpha
Method in brief: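 Human recombinant active p38α (5 nM) in MOPS pH 7.4 buffer (40 mM MgCl₂, 1 mM DTT, β-glycerophosphate, EGTA, orthovanadate) was preincubated 10 min at room temperature with compound (0–10 μM, DMSO). Reaction was started with γ-[³³P]ATP (50 μM) and MBP (35 μM), run 30 min at 30 °C, then captured on phosphocellulose, acid-washed and counted. IC50 was fitted as fractional activity = 1/([I]/IC50 + 1).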

[23] = target: Mitogen-activated protein kinase; ERK1/ERK2 (Homo sapiens, UniProt P27361+P28482); test: Inhibition of Mitogen-activated protein kinase ERK; type: protein assay
[24] = target: cAMP-dependent protein kinase (PKA) (Homo sapiens, UniProt P22694+P17612+P22612); test: Inhibition of Protein kinase A (PKA); type: protein assay
Protein kinase C (PKC) = test: Inhibition of Protein kinase C; type: protein assay
Rattus norvegicus = species on record: Rattus norvegicus; test: Effective dose against LPS stimulated TNF alpha production in rats; type: functional
Method in brief: (§3)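 Female Wistar/Han rats, 8 per group, were dosed orally at −30 min with compound in CMC vehicle (0.9% NaCl, 0.5% Na-CMC, 0.4% polysorbate 80, 0.9% benzyl alcohol) or with vehicle alone. LPS 50 μg/kg was given ip at 0 h. At 1.5 h, blood was taken by cardiocentesis after CO₂ euthanasia, and serum TNFα was measured by ELISA against vehicle controls.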

[25] = target: Mitogen-activated protein kinase 14 (Rattus norvegicus) (UniProt P70618); test: In vivo percent inhibition of LPS stimulated TNF alpha synthesis in rat at a concentration of 30 mg/kg; type: functional, organism-based; set-up: dose 30 mg/kg; method in brief: as §3
Chain of Mitogen-activated protein kinase 14 (Rattus norvegicus) (P70618 whole entry): as the sequence (Q16539 whole entry) above, with I17V, L48H, T263A, D321E, L332F counted along it

MAP kinase p38 [26] = target: T3, MAP kinase p38; test: In vitro inhibition of LPS induced p38-related TNFalpha release by THP-1 cells; type: functional, cell-based
Method in brief: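 THP-1 cells at 2.5×10⁶ cells/mL in RPMI with 15% FBS and 0.02 mM 2-mercaptoethanol were preincubated 30 min at 37 °C with compound in DMSO-containing medium (DMSO stated as 5% final). LPS was then added at 0.5 μg/mL final for a further 2 h. Supernatant TNFα was read by trapping ELISA with two anti-TNFα antibodies.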

[27] = target: Vascular endothelial growth factor receptor 2 (Homo sapiens, UniProt P35968); test: Inhibition of Vascular endothelial growth factor receptor 2
Chain of Vascular endothelial growth factor receptor 2 (P35968 whole entry): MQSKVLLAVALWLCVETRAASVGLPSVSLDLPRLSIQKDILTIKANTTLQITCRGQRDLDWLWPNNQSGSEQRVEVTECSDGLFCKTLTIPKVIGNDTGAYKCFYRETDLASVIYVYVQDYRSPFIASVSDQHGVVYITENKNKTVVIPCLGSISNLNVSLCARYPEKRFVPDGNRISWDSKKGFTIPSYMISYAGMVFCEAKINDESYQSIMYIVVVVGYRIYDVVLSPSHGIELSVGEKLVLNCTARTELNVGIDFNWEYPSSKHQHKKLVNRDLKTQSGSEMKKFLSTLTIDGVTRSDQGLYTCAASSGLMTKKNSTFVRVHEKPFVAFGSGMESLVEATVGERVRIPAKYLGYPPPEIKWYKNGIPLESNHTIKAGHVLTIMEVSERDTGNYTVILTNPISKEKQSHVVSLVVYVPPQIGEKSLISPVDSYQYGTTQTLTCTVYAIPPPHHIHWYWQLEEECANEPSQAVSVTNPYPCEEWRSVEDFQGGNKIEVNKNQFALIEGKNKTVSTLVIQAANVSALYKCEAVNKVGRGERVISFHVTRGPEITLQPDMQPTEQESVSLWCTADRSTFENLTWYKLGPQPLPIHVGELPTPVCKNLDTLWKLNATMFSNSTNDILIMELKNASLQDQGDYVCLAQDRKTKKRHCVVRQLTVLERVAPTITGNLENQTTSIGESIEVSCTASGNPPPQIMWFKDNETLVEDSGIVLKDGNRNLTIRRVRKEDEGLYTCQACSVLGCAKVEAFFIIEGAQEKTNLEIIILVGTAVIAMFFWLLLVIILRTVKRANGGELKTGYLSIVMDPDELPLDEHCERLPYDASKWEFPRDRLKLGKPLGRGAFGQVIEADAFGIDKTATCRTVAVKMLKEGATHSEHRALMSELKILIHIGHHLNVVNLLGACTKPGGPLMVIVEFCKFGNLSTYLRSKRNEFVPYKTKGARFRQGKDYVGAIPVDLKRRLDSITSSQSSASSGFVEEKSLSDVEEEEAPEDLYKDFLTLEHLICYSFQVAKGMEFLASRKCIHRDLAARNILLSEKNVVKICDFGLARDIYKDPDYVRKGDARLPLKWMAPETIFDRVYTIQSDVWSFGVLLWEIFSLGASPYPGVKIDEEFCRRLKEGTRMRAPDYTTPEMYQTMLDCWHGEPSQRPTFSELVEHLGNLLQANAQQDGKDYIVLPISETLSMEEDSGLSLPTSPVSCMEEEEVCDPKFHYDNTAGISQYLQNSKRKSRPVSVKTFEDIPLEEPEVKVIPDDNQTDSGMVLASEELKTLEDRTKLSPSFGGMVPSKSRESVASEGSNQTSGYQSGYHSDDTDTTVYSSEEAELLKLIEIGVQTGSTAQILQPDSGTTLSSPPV

[28] = target: Mitogen-activated protein kinase 8 (Homo sapiens, UniProt P45983); test: Inhibition of c-Jun N-terminal kinase 1
Chain of Mitogen-activated protein kinase 8 (P45983 whole entry): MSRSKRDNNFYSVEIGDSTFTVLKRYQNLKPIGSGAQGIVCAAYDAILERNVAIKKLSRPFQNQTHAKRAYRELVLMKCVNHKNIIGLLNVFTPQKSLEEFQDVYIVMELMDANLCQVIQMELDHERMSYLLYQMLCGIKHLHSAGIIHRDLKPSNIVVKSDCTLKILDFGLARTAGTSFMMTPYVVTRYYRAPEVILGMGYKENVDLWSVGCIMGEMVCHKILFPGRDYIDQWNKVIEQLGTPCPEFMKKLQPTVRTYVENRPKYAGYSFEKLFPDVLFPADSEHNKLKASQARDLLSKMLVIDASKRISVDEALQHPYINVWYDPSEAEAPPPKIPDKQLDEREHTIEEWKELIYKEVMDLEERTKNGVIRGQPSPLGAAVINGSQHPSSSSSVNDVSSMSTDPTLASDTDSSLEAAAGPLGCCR

[29] = target: Interleukin-1 receptor-associated kinase 1 (Homo sapiens, UniProt P51617); test: Inhibition of interleukin-1 receptor-associated kinase 1
Chain of Interleukin-1 receptor-associated kinase 1 (P51617 whole entry): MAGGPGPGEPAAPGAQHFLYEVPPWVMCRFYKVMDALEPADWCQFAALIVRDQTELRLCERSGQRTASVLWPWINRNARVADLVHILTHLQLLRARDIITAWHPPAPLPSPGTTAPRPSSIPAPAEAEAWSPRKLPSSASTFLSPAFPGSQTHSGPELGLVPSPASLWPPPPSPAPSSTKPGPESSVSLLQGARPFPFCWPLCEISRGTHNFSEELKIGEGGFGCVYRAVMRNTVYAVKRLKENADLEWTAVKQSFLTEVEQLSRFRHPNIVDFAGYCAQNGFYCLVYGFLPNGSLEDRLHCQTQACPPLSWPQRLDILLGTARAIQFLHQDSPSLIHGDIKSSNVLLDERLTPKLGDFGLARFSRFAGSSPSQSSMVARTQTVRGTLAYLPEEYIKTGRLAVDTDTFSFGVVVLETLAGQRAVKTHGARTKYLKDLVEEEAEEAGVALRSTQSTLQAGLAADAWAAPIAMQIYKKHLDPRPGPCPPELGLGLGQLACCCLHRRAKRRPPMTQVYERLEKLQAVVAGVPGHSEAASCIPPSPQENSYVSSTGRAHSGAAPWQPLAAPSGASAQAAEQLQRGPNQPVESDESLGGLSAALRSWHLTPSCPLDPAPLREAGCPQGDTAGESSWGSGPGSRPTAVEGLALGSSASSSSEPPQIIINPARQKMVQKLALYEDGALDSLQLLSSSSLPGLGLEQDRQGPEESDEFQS

[30] = target: Mitogen-activated protein kinase 14 (Rattus norvegicus) (UniProt P70618); test: In vivo percent inhibition of LPS stimulated TNF alpha synthesis in rat at a concentration of 10 mg/kg

Structure (SMILES): Fc1ccc(-c2c(-c3ccncc3)n(CCN3CCCC3)c3cccnc23)cc1
IC50 [21]: 0.217 µM | inhibition [25]: 86%

Structure (SMILES): COCCn1c(-c2ccncc2)c(-c2ccc(F)cc2)c2ncccc21
IC50 [21]: 0.021 µM

Second part, led by results:

half-life [1]: 1.1 h | half-life [2]: 1.5 h | Tmax [3]: < 1 h | Tmax [4]: 1 h | AUC [5]: 23.4 µM·h | AUC [6]: 20 µM·h | bioavailability [7]: 85.6% | clearance [8]: 1.2 L/h/kg | Cmax [9]: 10.3 µM | Cmax [10]: 6.9 µM | logP [11]: 3.5 | Cell permeation (Homo sapiens): Permeable | IC50 [12]: > 25 µM | IC50 [13]: > 25 µM | IC50 [14]: > 25 µM | IC50 [15]: > 25 µM | IC50 [16]: > 10 µM | IC50 [17]: > 30 µM | IC50 [18]: > 30 µM | IC50 (MAP kinase p38 [19]): 0.21 µM | IC50 [20]: > 30 µM | IC50 [21]: 0.001 µM | IC50 [22]: 0.00129 µM | IC50 [23]: > 10 µM | IC50 [24]: > 10 µM | IC50 (Protein kinase C (PKC)): > 10 µM | inhibition [25]: 88% | IC50 (MAP kinase p38 [26]): 0.0017 µM | IC50 [27]: > 10 µM | IC50 [28]: > 10 µM | IC50 [29]: > 30 µM
Structure (SMILES): C[C@H](O)CNc1cc(-c2[nH]c3cccnc3c2-c2ccc(F)cc2)ccn1
ED50 (Rattus norvegicus): 2 mg/kg

IC50 [21]: 0.003 µM | inhibition [30]: 85%
Structure (SMILES): CCC(O)CNc1cc(-c2[nH]c3cccnc3c2-c2ccc(F)cc2)ccn1 (stereo not drawn)

IC50 [21]: 1.8 µM
Structure (SMILES): Fc1ccc(-c2c(-c3ccncc3)[nH]c3ccccc23)cc1
